Assay results collected from several papers.
pEC50, pIC50: −log10 of the molar value.
Cell line: NCI-H460
Effect on: cell growth or viability

| SMILES | assay | conditions | quantity | result |
| --- | --- | --- | --- | --- |
| COc1ccc(NC(=O)Nc2ccc(-c3cn(Cc4ccc(Cl)cc4)nn3)cc2)cc1 | CCK-8 | 50 µM, 72 h | viability | 86.8% |
| CCCCCCCCCCCCCCCCCCOc1ccccc1CC(=O)OCC[N+]1(C)CCCC1 | SRB | 10 µM | inhibition | 72.5% |
| O=c1cc(OCc2cc(-c3ccccc3)no2)c2ccccc2o1 | MTS | 72 h | pIC50 | < 4.00 |
| COc1ccc(NC(=O)Nc2cccc(-c3cn(Cc4ccccc4C)nn3)c2)cc1 | CCK-8 | 50 µM, 72 h | viability | 80.7% |
| CCCCCCCCCCCCCCCCCCOc1cccc(CC(=O)OCCC[N+](C)(C)C)c1 | SRB | 10 µM | inhibition | 4.47% |
| FC(F)(F)c1cc(OCc2cc(-c3ccccc3)no2)c2ccccc2n1 | MTS | 72 h | pIC50 | < 4.00 |
| O=C(CSc1nc2ccccc2s1)N/N=C/c1ccc(OCC(=O)Nc2cccc([N+](=O)[O-])c2)cc1 | MTS | 72 h | pIC50 | 4.80 |
| COc1ccc(NC(=O)Nc2ccc(-c3cn(Cc4ccc(C)cc4)nn3)cc2)cc1 | CCK-8 | 50 µM, 72 h | viability | 83.2% |
| FC(F)(F)c1cc(OCc2cc(-c3ccccn3)no2)c2ccccc2n1 | MTS | 72 h | pIC50 | < 4.00 |
| Cc1nc(NC(=O)N2CCC[C@H]2C(N)=O)sc1-c1ccnc(C(C)(C)C(F)(F)F)c1 | ATP luminescence | 5 days | pEC50 | 4.46 |
| CCCCCCCCCCCCCCCCCCOc1ccccc1CC(=O)OCC[N+](CC)(CC)CC | SRB | 10 µM | inhibition | 65.4% |
| Cc1ccccc1Cn1cc(-c2cccc(NC(=O)Nc3ccc(F)cc3)c2)nn1 | CCK-8 | 50 µM, 72 h | viability | 72.6% |
| CCCCCCCCCCCCCCCCCCOc1ccc(CC(=O)OCC[N+]2(C)CCOCC2)cc1 | SRB | 10 µM | inhibition | 0.33% |
| c1ccc(-c2cc(CNc3cccc4cccnc34)on2)nc1 | MTS | 72 h | pIC50 | < 4.00 |
| COc1ccc(NC(=O)NCc2cn(Cc3ccc(C)cc3)nn2)cc1 | CCK-8 | 50 µM, 72 h | viability | 95.5% |
| O=C(CSc1nc2ccccc2s1)N/N=C/c1ccc(OCC(=O)Nc2ccc([N+](=O)[O-])cc2)cc1 | MTS | 72 h | pIC50 | < 4.00 |
| CCCCCCCCCCCCCCCCCCOc1ccccc1CC(=O)OCC[N+]1(C)CCCCC1 | SRB | 10 µM | inhibition | 37.8% |
| N#Cc1ccc(-c2cc(COc3cc(C(F)(F)F)nc4ccccc34)on2)cc1 | MTS | 72 h | pIC50 | < 4.00 |
